Laboratory results published in ChEMBL document CHEMBL1781999, “Lead optimization of aryl and aralkyl amine-based triazolopyrimidine inhibitors of Plasmodium falciparum dihydroorotate dehydrogenase with antimalarial activity in mice” (J Med Chem, 2011).
Converted amounts (≈) assume the structure as drawn. The source made the active and inactive calls. The rule behind the calls is not given here.

Experiments:
Mus musculus [1] = experiment: Toxicity in Plasmodium berghei ANKA NK65 infected Swiss Webster mouse assessed as adverse effect at 3 to 100 mg/kg, po qd for 4 days; format: organism-based; set-up: dose 3-100 mg/kg, route oral; settings: in vivo, 96 h
Method in brief: (§1)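 Female Swiss Webster mice, 8-10 weeks old (20-22 g), infected intraperitoneally with 2 × 10^7 P. berghei NK65 ANKA-infected erythrocytes. Oral doses in CMC vehicle (200 μL), first given 3 h post-infection, then at 24, 48 and 72 h. Parasitemia followed daily from 24 h by light microscopy at 1000× oil immersion, counting ≥10 fields of >100 erythrocytes. Mice losing ≥20% body weight were euthanized.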

[2] = Inhibition of His6-tagged recombinant Plasmodium berghei dihydroorotate dehydrogenase expressed in Escherichia coli using L-dihydroorotate as substrate after 10 to 15 mins by DCIP dye-based assay; settings: in the assay text read “5 to 10 mins” for “10 to 15 mins”
Method in brief: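 Truncated soluble enzyme lacking the N-terminal membrane domain. Final concentrations: 0.2 mM L-dihydroorotate, 0.02 mM CoQD, 0.12 mM DCIP. Reaction started with 10 nM enzyme and read at 600 nm for 5–10 min at 20 °C. Inhibitor 0.01–100 μM in 3-fold steps, in triplicate. IC50 from a three-parameter fit of vi/vo from initial rates.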

Rattus norvegicus [3] = organism: Rattus norvegicus; experiment: Toxicity in Sprague-Dawley rat assessed as adverse effects; settings: in vivo
Plasmodium falciparum [4] = experiment: Antimalarial activity against Plasmodium falciparum 3D7 infected in human A positive erythrocytes by [3H]hypoxanthine uptake assay in presence of serum in medium; format: functional, organism-based
Method in brief: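 Growth read by [3H]-hypoxanthine uptake. Each concentration run in quadruplicate and fitted to a four-parameter variable-slope log[I]-response model for 50% growth inhibition.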

[5] = Plasma protein binding in human by albumin chromatographic method; format: ADME, cell-free; settings: read-out: PPB (converted)
[6] = biological target: T1, Dihydroorotate dehydrogenase (Plasmodium falciparum, UniProt Q54A96); experiment: Inhibition of His6-tagged recombinant Plasmodium falciparum dihydroorotate dehydrogenase expressed in Escherichia coli using L-dihydroorotate as substrate after 5 to 10 mins by DCIP dye-based assay
T1 sequence (Q54A96 whole entry): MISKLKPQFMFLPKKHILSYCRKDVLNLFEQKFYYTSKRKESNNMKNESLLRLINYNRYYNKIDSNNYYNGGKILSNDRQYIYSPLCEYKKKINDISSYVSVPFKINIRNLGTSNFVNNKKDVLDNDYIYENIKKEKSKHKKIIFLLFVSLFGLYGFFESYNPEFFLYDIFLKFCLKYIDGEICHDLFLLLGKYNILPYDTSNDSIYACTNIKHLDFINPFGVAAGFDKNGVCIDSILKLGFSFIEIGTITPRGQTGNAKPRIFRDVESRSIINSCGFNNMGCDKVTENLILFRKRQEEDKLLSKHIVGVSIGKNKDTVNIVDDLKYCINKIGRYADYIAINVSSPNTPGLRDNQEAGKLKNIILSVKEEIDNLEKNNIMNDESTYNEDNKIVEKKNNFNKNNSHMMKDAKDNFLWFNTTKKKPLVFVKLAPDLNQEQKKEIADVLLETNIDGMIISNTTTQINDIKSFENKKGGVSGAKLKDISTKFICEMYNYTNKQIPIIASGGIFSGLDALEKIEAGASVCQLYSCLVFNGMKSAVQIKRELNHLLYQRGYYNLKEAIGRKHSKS

Liver microsomes = experiment: Intrinsic clearance in human liver microsome assessed per mg of protein at 1 uM after 60 mins by LC-MS analysis; format: ADME; settings: microsomes, 1 h, 1 µM
Method in brief: (§2)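 Microsomal stability. Compound at 1 μM with liver microsomes (0.4 mg/mL protein) in 0.1 M phosphate pH 7.4 at 37 °C. Started with an NADPH-regenerating system plus MgCl2; controls lacked NADPH. Quenched with cold acetonitrile at time points up to 60 min. Parent loss measured by LC-MS and fitted to exponential decay to give CLint.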

Mus musculus [7] = experiment: Toxicity in Plasmodium berghei ANKA NK65 infected Swiss Webster mouse assessed as adverse effect at 50 mg/kg, po bid for 4 days; format: organism-based; set-up: dose 50 mg/kg, route oral; settings: in vivo, 96 h
Plasmodium falciparum [8] = experiment: Antimalarial activity against Plasmodium falciparum 3D7 infected in human A positive erythrocytes by [3H]hypoxanthine uptake assay in presence of serum in medium albumax; format: functional, organism-based
[9] = Plasma protein binding in rat by ultracentrifugation analysis; format: ADME, cell-free; settings: read-out: PPB (converted)
Method in brief: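 Rat plasma spiked at 200 and 2000 ng/mL, then ultracentrifuged at 223,000 × g for 4.2 h at 37 °C. Free drug in the supernatant plasma water was compared with total drug in non-centrifuged plasma kept at 37 °C for the same time, giving fraction bound.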

Liver = experiment: Intrinsic clearance in mouse liver microsome assessed per mg of protein at 1 uM after 60 mins by LC-MS analysis; format: ADME; settings: microsomes, 1 h; method in brief: as §2
[10] = Aqueous solubility of the compound in phosphate buffer at pH 6.5; format: physicochemical; settings: phosphate buffer, read-out: solubility
Method in brief: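 Non-equilibrium solubility. Concentrated DMSO stocks were diluted into pH 6.5 phosphate buffer (final DMSO 1% v/v) and precipitation was monitored by nephelometry. Solubility is given as the concentration range just before a turbidity signal rose above background.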

Plasmodium berghei ANKA [11] = experiment: Antimalarial activity against Plasmodium berghei ANKA NK65 infected in Swiss Webster mouse assessed as complete cure of animal at 100 mg/kg, po qd measured on day 7 by light microscopic analysis; format: functional, organism-based; set-up: dose 100 mg/kg; method in brief: as §1
Plasmodium berghei ANKA [12] = experiment: Antimalarial activity against Plasmodium berghei ANKA NK65 infected in Swiss Webster mouse assessed as complete cure of animal at 50 mg/kg, po bid measured on day 7 by light microscopic analysis; format: functional, organism-based; set-up: dose 50 mg/kg
Mus musculus [13] = experiment: Cmax in Swiss mouse at 20 mg/kg, po measured after 24 hrs by LC-MS analysis; format: ADME, organism-based; set-up: dose 20 mg/kg, route oral; settings: in vivo
Method in brief: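 Non-fasted male Swiss outbred mice given a single oral gavage dose in 0.5% w/v sodium carboxymethylcellulose, 0.5% v/v benzyl alcohol, 0.4% v/v Tween 80. One mouse per time point, cardiac blood under isoflurane, sampling to 24 h. Plasma stabilized, acetonitrile-precipitated, quantified by LC-MS against blank-plasma standards; Cmax read from concentration-time profile.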

Mus musculus [14] = experiment: Time duration above 1 uM plasma concentration in Swiss mouse at 20 mg/kg, po; format: ADME, organism-based; set-up: dose 20 mg/kg, route oral; settings: in vivo
Method in brief: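 Non-fasted male Swiss outbred mice given a single gavage dose in suspension (0.5% Na-CMC, 0.5% benzyl alcohol, 0.4% Tween 80). One mouse per time point; blood taken by cardiac puncture under isoflurane into stabilizer over 24 h. Plasma measured by LC-MS; time above 1 μM read directly from the concentration-time profile.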

Mus musculus [15] = experiment: Toxicity in Swiss mouse assessed as adverse effect at 20 mg/kg, po measured after 24 hrs; format: organism-based; set-up: dose 20 mg/kg, route oral; settings: in vivo
[16] = biological target: Dihydroorotate dehydrogenase (quinone), mitochondrial (Homo sapiens, UniProt Q02127); experiment: Inhibition of His6-tagged recombinant human dihydroorotate dehydrogenase expressed in Escherichia coli using L-dihydroorotate as substrate after 5 to 10 mins by DCIP dye-based assay
Rattus norvegicus [17] = experiment: Toxicity in Sprague-Dawley rat assessed as adverse effects at 20 mg/kg, po; format: organism-based; set-up: dose 20 mg/kg, route oral; settings: in vivo
Method in brief: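 Male Sprague Dawley rats, fasted overnight, given compound as a 10 min IV jugular infusion (solution) or by oral gavage (suspension), n=2 per group. Monitored through 24 h of cannula blood sampling.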

[18] = Partition coefficient, log D of the compound at pH 7.4 by UV-HPLC analysis; settings: octanol/water

Dihydroorotate dehydrogenase (quinone), mitochondrial, sequence (Q02127 whole entry): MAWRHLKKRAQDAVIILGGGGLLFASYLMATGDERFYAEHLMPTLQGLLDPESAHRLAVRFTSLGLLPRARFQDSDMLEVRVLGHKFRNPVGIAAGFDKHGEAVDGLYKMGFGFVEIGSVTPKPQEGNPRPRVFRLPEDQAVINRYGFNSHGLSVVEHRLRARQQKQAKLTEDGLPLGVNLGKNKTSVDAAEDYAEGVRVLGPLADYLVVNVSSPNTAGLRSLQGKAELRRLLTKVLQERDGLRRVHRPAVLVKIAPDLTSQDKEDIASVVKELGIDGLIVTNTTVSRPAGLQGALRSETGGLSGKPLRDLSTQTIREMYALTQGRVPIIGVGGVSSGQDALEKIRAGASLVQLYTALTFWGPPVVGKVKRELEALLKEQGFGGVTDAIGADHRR

SMILES: Cc1cc(Nc2ccc(S(F)(F)(F)(F)F)cc2)n2ncnc2n1
- Activity (Mus musculus [1]): Non-toxic
- IC50 [2]: 280 nM
- Activity (Rattus norvegicus [3]): Non-toxic
- EC50 (Plasmodium falciparum [4]): 1300 nM
- fraction unbound [5]: 0.046
- IC50 [6]: 130 nM
- CL (Liver microsomes): < 5 µL/min/mg
- Activity (Mus musculus [7]): Non-toxic
- EC50 (Plasmodium falciparum [8]): 180 nM
- fraction unbound [9]: 0.048
- CL (Liver): < 6 µL/min/mg
- solubility [10]: 71 µM (≈ 24.9 µg/mL)
- Activity (Plasmodium berghei ANKA [11]): inactive
- Activity (Plasmodium berghei ANKA [12]): inactive
- Cmax (Mus musculus [13]): 12 µM
- Time (Mus musculus [14]): 18 h
- Activity (Mus musculus [15]): Non-toxic
- IC50 [16]: > 100000 nM
- Activity (Rattus norvegicus [17]): Non-toxic
- logD [18]: 3

SMILES: Cc1cc(Nc2cc(F)c(C(F)(F)F)c(F)c2)n2ncnc2n1
- Activity (Mus musculus [1]): Non-toxic
- IC50 [2]: 280 nM
- Activity (Rattus norvegicus [3]): Non-toxic
- EC50 (Plasmodium falciparum [4]): 1100 nM
- fraction unbound [5]: 0.034
- IC50 [6]: 190 nM
- CL (Liver microsomes): < 5 µL/min/mg
- Activity (Mus musculus [7]): Non-toxic
- EC50 (Plasmodium falciparum [8]): 220 nM
- fraction unbound [9]: 0.027
- CL (Liver): < 6 µL/min/mg
- solubility [10]: 9 µM (≈ 2.96 µg/mL)
- Activity (Plasmodium berghei ANKA [11]): inactive
- Activity (Plasmodium berghei ANKA [12]): inactive
- Cmax (Mus musculus [13]): 33 µM
- Time (Mus musculus [14]): 19 h
- Activity (Mus musculus [15]): Non-toxic
- IC50 [16]: > 30000 nM
- Activity (Rattus norvegicus [17]): Non-toxic
- logD [18]: 2.9
